Reference: PubChem BioAssay
Results filed as inconclusive are left out.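 How the source made its calls, unless noted: active means RAM network inhibition above 8.4% in each of two replicates, 3 SD over the compound average; inconclusive means above 8.4% inhibition in only one replicate; inactive means 8.4% inhibition or less in each replicate.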

What was measured:
[1] = OD615 S. cerevisiae growth inhibition, permissive medium, pilot counter-assay, permissive growth control for S. cerevisiae lifespan shortening project (AID 705;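 active means growth inhibition above 25% in both replicates, a cutoff set 3 SD above the mean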); settings: OD615, 24 h, at 10 µM, hits give high values
How it was run: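 Material: engineered DeaD yeast; compound dosing: one dose 10 µM, DMSO 0.25% final; measure: yeast growth inhibition indicated by reduced 24 h OD615; detection: OD615 turbidity read; incubation: cells pre-grown 4 h, then 24 h compound exposure, 30 °C humidified; medium: permissive synthetic complete medium with raffinose and galactose carbon sources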

[2] = Restrictive medium S. cerevisiae growth inhibition, OD615, pilot screen of yeast lifespan reduction project, restrictive growth control (AID 706;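 active means growth inhibition above a set limit, 3 SD over mean compound inhibition, in both replicates, cut at about 43% in these data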;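 further: modified DeaD lifespan yeast strain shifted to restrictive glucose medium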); settings: OD615, 48 h, at 10 µM, hits give high values
How it was run: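 material = engineered S. cerevisiae DeaD strain | medium = glucose-based CSMM-D restrictive medium | times = 4 h pre-incubation, 48 h exposure at 30 °C | technique = OD615 absorbance reading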

[3] = viability gain of MRP-1-high H69AR cells under doxorubicin, pilot screen, MRP-1 activator project, CellTiter-Glo, duplicate (AID 807;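 active means viability increase at or above a cutoff of the median across tested compounds plus 3 SD, cut at about 8.5% in these data, passing the limit was not always enough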;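 further: compound pretreatment 18-22 h then 72 h combined with doxorubicin; 0% = doxorubicin alone and 100% = vehicle without doxorubicin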); settings: H69AR viability with doxorubicin, CellTiter-Glo luminescence; at 10 µM; hits give high values
[4] = growth suppression of PTEN-deleted HCT116, pilot screen, cell-based, HCT116 clonal line, CellTiter-Glo (AID 824;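 active means viability at or below 27.92% in each of two runs, the all-compound median minus 4 SD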;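 further: 0% = 20 µM Hyamine control and 100% = vehicle cell control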); settings: 60 h, at 10 µM, hits give low values
[5] = inhibitors of the yeast RAM network, pilot screen, dse1pr::URA3 reporter, 5-FOA selection (AID 869;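 active means inhibition over a set limit, the all-compound mean plus 3 SD, in both replicate runs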;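 further: 0% = DMSO wells with no growth and 100% = 10 µM 1-NA-PP1 with full growth; RAM network block rescues cells from 5-FOA so hits raise OD615 growth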); settings: S. cerevisiae dse1pr::URA3 5-FOA growth, OD615, 2 d; at 10 µM; hits give high values; strain carries analog-sensitive mutant Cbk1 kinase
[6] = RAM signaling pathway blockade in yeast – S. cerevisiae, Pdr1DBD-CYC8 efflux-inhibited sensitized strain, primary screen (AID 1298);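 further: 0% = DMSO untreated cells without growth and 100% = 10 µM 1-NA-PP1 full growth; higher means more yeast growth rescued from 5-FOA killing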; settings: S. cerevisiae cbk1-as DSE1-URA3 strain, 5-FOA growth OD615, 2 d; at 50 µM; hits give high values

CCNc1nc(-c2ccc(Cl)cc2)cs1
inactive: growth inhibition [1] 1.33% | growth inhibition [2] 0.05% | viability increase [3] -1.74% | viability [4] 84.4% | inhibition [5] -0.24% | RAM network inhibition [6] -0.26%

CCOc1ccc(S(=O)(=O)N(C)c2ccc(OCC(=O)Nc3ccc4[nH]c(=O)[nH]c4c3)cc2)cc1
inactive: growth inhibition [1] -7.61% | growth inhibition [2] -11.1% | viability increase [3] -4.94% | viability [4] 94.1% | inhibition [5] 0.8% | RAM network inhibition [6] 7.12%

COc1ccc(Oc2ccc(S(=O)(=O)N3CCCCC3)cc2S(=O)(=O)N2CCCCC2)cc1
inactive: growth inhibition [1] -4.96% | growth inhibition [2] -0.32% | viability increase [3] -3.43% | viability [4] 87.1% | inhibition [5] 1.56% | RAM network inhibition [6] 3.99%

COc1ccc(N2CCN(CCNC(=O)CCNS(=O)(=O)c3cccs3)CC2)cc1
inactive: growth inhibition [1] -5.45% | growth inhibition [2] -5.3% | viability increase [3] -0.82% | viability [4] 96.3% | inhibition [5] 1.71% | RAM network inhibition [6] 2.25%

Oc1ccc(C=NCC2COc3ccccc3O2)cc1 (stereo not given)
inactive: growth inhibition [1] -7.84% | growth inhibition [2] 2.85% | viability increase [3] -5.39% | viability [4] 85.3% | inhibition [5] 1.54% | RAM network inhibition [6] -2.56%

COc1cc(NC(=O)C2CC2)c(C(=O)O)cc1OC
inactive: growth inhibition [1] -3.4% | growth inhibition [2] 7.62% | viability increase [3] -2.58% | viability [4] 100% | inhibition [5] 1.68% | RAM network inhibition [6] -0.36%

CN(CCNC(=O)c1cc2c(=O)n(C)c3ccccc3c2n1C)Cc1ccccc1
inactive: growth inhibition [1] -12% | growth inhibition [2] -7.87% | viability increase [3] -8.65% | viability [4] 41.1% | inhibition [5] 1.83% | RAM network inhibition [6] -0.47%

COc1ccccc1C(=O)C(O)c1ccccc1OC (stereo not given)
inactive: growth inhibition [1] -8.34% | growth inhibition [2] 0.335% | viability increase [3] 0.03% | viability [4] 94.4% | inhibition [5] 0.755% | RAM network inhibition [6] 5.17%

O=C(c1ccsc1)N1CCN(C(=O)c2cccs2)CC1
inactive: growth inhibition [1] -9.91% | growth inhibition [2] 2.31% | viability increase [3] 1.13% | viability [4] 107% | inhibition [5] 2.04% | RAM network inhibition [6] 0.97%

COc1ccc(C2C(C(=O)c3cccs3)=C(O)C(=O)N2c2nncs2)cc1 (stereo not given)
inactive: growth inhibition [1] -15.5% | growth inhibition [2] -14.4% | viability increase [3] -1.95% | viability [4] 102% | inhibition [5] 0.41% | RAM network inhibition [6] 2.46%

Cc1ccc(N(CC(=O)NCc2ccco2)S(=O)(=O)c2ccccc2)cc1
inactive: growth inhibition [1] -10.9% | growth inhibition [2] -7.57% | viability increase [3] -4.6% | viability [4] 87.2% | inhibition [5] 1.1% | RAM network inhibition [6] 1.9%

Cc1cccc(-n2ncc3c(NCc4ccccc4)ncnc32)c1
inactive: growth inhibition [1] 5.07% | growth inhibition [2] 12.1% | viability increase [3] -5.25% | viability [4] 31.8% | inhibition [5] 1.38% | RAM network inhibition [6] 11.8%

O=c1c2cnn(-c3ccccc3)c2nc(-c2ccco2)n1-c1ccccc1
inactive: growth inhibition [1] -4.83% | growth inhibition [2] -7.2% | viability increase [3] -5.59% | viability [4] 55.4% | inhibition [5] 1.39% | RAM network inhibition [6] 8.81%

O=C(O)CNS(=O)(=O)c1ccc(F)cc1
inactive: growth inhibition [1] -6.07% | growth inhibition [2] -7.54% | viability increase [3] -0.77% | viability [4] 94.4% | inhibition [5] 2.21% | RAM network inhibition [6] 0.32%

Brc1ccc2ncnc(NCc3ccco3)c2c1
inactive: growth inhibition [1] 2.37% | growth inhibition [2] 13% | viability increase [3] -7.68% | viability [4] 35.5% | inhibition [5] 1.71% | RAM network inhibition [6] 4.76%

CCOC(=O)N1CCN(C(=O)CN(c2cccc(C)c2)S(=O)(=O)c2ccccc2)CC1
inactive: growth inhibition [1] -9.07% | growth inhibition [2] -2.69% | viability increase [3] -2.44% | viability [4] 97.8% | inhibition [5] -0.31% | RAM network inhibition [6] 0.62%

CC(Sc1nc2c(c(=O)n(C)c(=O)n2C)n1Cc1cc2c(cc1Cl)OCO2)C(=O)O (stereo not given)
inactive: growth inhibition [1] -10.7% | growth inhibition [2] -5.16% | viability increase [3] -0.64% | viability [4] 99.9% | inhibition [5] 1.83% | RAM network inhibition [6] 1.02%

CCOC(=O)C1CCN(S(=O)(=O)c2cc(Br)cc3c2N(C(=O)C2CC2)CC3)CC1
inactive: growth inhibition [1] -12.9% | growth inhibition [2] -13.7% | viability increase [3] -1.73% | viability [4] 96.5% | inhibition [5] 1.68% | RAM network inhibition [6] 1.38%

O=C(O)c1ccc(N2C(=O)CC(Cc3ccccc3)C2=O)cc1 (stereo not given)
inactive: growth inhibition [1] -3.14% | growth inhibition [2] 2.02% | viability increase [3] -1.42% | viability [4] 100% | inhibition [5] -0.025% | RAM network inhibition [6] 0.72%

COc1ccc(N(CC(=O)NCc2ccco2)S(C)(=O)=O)cc1Cl
inactive: growth inhibition [1] -14.3% | growth inhibition [2] -4.89% | viability increase [3] -3.2% | viability [4] 91.7% | inhibition [5] 2.38% | RAM network inhibition [6] 6.11%
